PubChem BioAssay
Records with an inconclusive call do not appear.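 Rule for the calls, unless noted: active = inhibition over a set limit, the all-compound mean plus 3 SD, in both replicate runs; inconclusive = over that limit in just one replicate run; inactive = at or under that limit in both runs.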

Legend:
[1] = OD615 S. cerevisiae growth inhibition, permissive medium, pilot counter-assay, permissive growth control for S. cerevisiae lifespan shortening project (AID 705;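 active = growth inhibition above 25% in both replicates, a cutoff set 3 SD above the mean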); conditions: OD615, 24 h, at 10 µM, hits give high values
Procedure, shortened: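 System: engineered DeaD yeast; Medium: permissive raffinose/galactose medium; Compound dosing: 10 µM single dose, 0.25% DMSO; Incubation: 4 h cell pre-growth, 24 h exposure at 30 °C; Technique: OD at 615 nm; Evaluation: growth inhibition from lowered OD615 after 24 h.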

[2] = Restrictive medium S. cerevisiae growth inhibition, OD615, pilot screen of yeast lifespan reduction project, restrictive growth control (AID 706;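 active = growth inhibition above a set limit, 3 SD over mean compound inhibition, in both replicates, cut at about 43% in these data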;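 note: modified DeaD lifespan yeast strain shifted to restrictive glucose medium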); conditions: OD615, 48 h, at 10 µM, hits give high values
Procedure, shortened: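 Material: modified S. cerevisiae; buffer or medium: CSMM-D glucose medium; doses: one concentration, 10 µM final, 0.25% DMSO; incubation: 48 h compound exposure at 30 °C; detection: optical density at 615 nm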

[3] = viability gain of MRP-1-high H69AR cells under doxorubicin, pilot screen, MRP-1 activator project, CellTiter-Glo, duplicate (AID 807;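 active = viability increase at or above a cutoff of the median across tested compounds plus 3 SD, cut at about 8.5% in these data, passing the limit was not always enough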;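 note: compound pretreatment 18-22 h then 72 h combined with doxorubicin; 0% = doxorubicin alone and 100% = vehicle without doxorubicin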); conditions: H69AR viability with doxorubicin, CellTiter-Glo luminescence; at 10 µM; hits give high values
[4] = growth suppression of beta-catenin knockout HCT116, pilot screen, human colon tumor cells (AID 823;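 active = cell viability at or below a set limit in both duplicate runs, the limit being the all-compound median minus 4 SD, cut at about 23% in these data, passing the limit was not always enough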;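 note: 0% = wells killed by 20 µM Hyamine and 100% = untreated DMSO cell wells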); conditions: CellTiter-Glo, 60 h, at 10 µM, hits give low values
[5] = growth suppression of PTEN-deleted HCT116, pilot screen, cell-based, HCT116 clonal line, CellTiter-Glo (AID 824;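 active = viability at or below 27.92% in each of two runs, the all-compound median minus 4 SD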;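 note: 0% = 20 µM Hyamine control and 100% = vehicle cell control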); conditions: 60 h, at 10 µM, hits give low values
[6] = inhibitors of the yeast RAM network, pilot screen, dse1pr::URA3 reporter, 5-FOA selection (AID 869);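 note: 0% = DMSO wells with no growth and 100% = 10 µM 1-NA-PP1 with full growth; RAM network block rescues cells from 5-FOA so hits raise OD615 growth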; conditions: S. cerevisiae dse1pr::URA3 5-FOA growth, OD615, 2 d; at 10 µM; hits give high values; strain carries analog-sensitive mutant Cbk1 kinase
[7] = RAM signaling pathway blockade in yeast – S. cerevisiae, Pdr1DBD-CYC8 efflux-inhibited sensitized strain, primary screen (AID 1298;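 active = RAM network inhibition above 8.4% in each of two replicates, 3 SD over the compound average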;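 note: 0% = DMSO untreated cells without growth and 100% = 10 µM 1-NA-PP1 full growth; higher means more yeast growth rescued from 5-FOA killing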); conditions: S. cerevisiae cbk1-as DSE1-URA3 strain, 5-FOA growth OD615, 2 d; at 50 µM; hits give high values

CCSc1nnc(NC(=O)c2cccc(OCc3c(C)noc3C)c2)s1
inactive: growth inhibition [1] 1.08% | growth inhibition [2] 21.9% | viability increase [3] 0.55% | viability [4] 98.2% | viability [5] 92.6% | inhibition [6] 2.79% | RAM network inhibition [7] 4.07%

O=C1c2ccccc2C(=O)N1CCCc1nc2ccccc2c(=O)n1Cc1ccco1
inactive: growth inhibition [1] -12.9% | growth inhibition [2] -12.6% | viability increase [3] -1.68% | viability [4] 93.6% | viability [5] 93.5% | inhibition [6] 3.96% | RAM network inhibition [7] 7.66%

Cn1c(=O)[nH]c(=O)c2c1nc(CN1CCN(c3cccc(Cl)c3)CC1)n2Cc1ccccc1Cl
inactive: growth inhibition [1] -9.22% | growth inhibition [2] -6.86% | viability increase [3] -6.82% | viability [4] 41.1% | viability [5] 32.9% | inhibition [6] 1.39% | RAM network inhibition [7] 4.08%

O=C(c1csc2c1CCCC2)n1cccn1
inactive: growth inhibition [1] 13.2% | growth inhibition [2] 15.7% | viability increase [3] -0.86% | viability [4] 98.7% | viability [5] 106% | inhibition [6] 1.69% | RAM network inhibition [7] -0.11%

COc1ccc(OC)c2c(C)cc(NCCN3CCOCC3)nc12
inactive: growth inhibition [1] -14.7% | growth inhibition [2] -2.92% | viability increase [3] -4.52% | viability [4] 81.5% | viability [5] 84.9% | inhibition [6] 1.78% | RAM network inhibition [7] 2.55%

O=C(Cn1ncc2c(=O)oc3ccccc3c21)N1CCc2ccccc2C1
inactive: growth inhibition [1] -12.5% | growth inhibition [2] -12.7% | viability increase [3] -1.69% | viability [4] 103% | viability [5] 94.7% | inhibition [6] 0.645% | RAM network inhibition [7] -0.07%

COC(=O)C1C(O)=C(C(C)=N)C(=O)CC1(C)C (configuration not stated)
inactive: growth inhibition [1] -3.89% | growth inhibition [2] 2.82% | viability increase [3] -0.83% | viability [4] 98.1% | viability [5] 90.8% | inhibition [6] -0.755% | RAM network inhibition [7] 1.67%

Cc1cc(Nc2ccc(C(C)C)cc2)n2ncnc2n1
inactive: growth inhibition [1] -6.6% | growth inhibition [2] 7.39% | viability increase [3] -0.35% | viability [4] 95.2% | viability [5] 85.2% | inhibition [6] 0.465% | RAM network inhibition [7] 5.75%

COc1ccc(N2C(=O)C3CCCN3C2c2ccccc2OC)cc1 (configuration not stated)
inactive: growth inhibition [1] 2.4% | growth inhibition [2] -3.83% | viability increase [3] -3.2% | viability [4] 103% | viability [5] 97.4% | inhibition [6] 0.02% | RAM network inhibition [7] 0.12%

Cc1ccc(C2=CC(c3ccc(N(C)C)cc3)n3nnnc3N2)cc1 (configuration not stated)
inactive: growth inhibition [1] -10.6% | growth inhibition [2] 7.92% | viability increase [3] -4.61% | viability [4] 84% | viability [5] 77.3% | inhibition [6] 2.63% | RAM network inhibition [7] -0.47%

CCOC(=O)N1CCC(N2Cc3cccc(C(=O)NCc4ccccn4)c3C2=O)CC1
inactive: growth inhibition [1] -4.83% | growth inhibition [2] 8.18% | viability increase [3] -5.24% | viability [4] 99.8% | viability [5] 102% | inhibition [6] 2.19% | RAM network inhibition [7] -1.14%

COc1ccc(-n2nnc3c(=O)n(CC(=O)N4CCCCC4)cnc32)cc1
inactive: growth inhibition [1] -0.235% | growth inhibition [2] 4.3% | viability increase [3] -0.73% | viability [4] 96.1% | viability [5] 94.6% | inhibition [6] 0.975% | RAM network inhibition [7] -0.05%

O=C(CN1CCOCC1)Nc1cc(Cl)ccc1Cl
inactive: growth inhibition [1] -13.4% | growth inhibition [2] -2.5% | viability increase [3] -2.37% | viability [4] 92.6% | viability [5] 101% | inhibition [6] 2.6% | RAM network inhibition [7] 1.66%

CCOc1ccccc1N(CC(=O)Nc1ccccc1C(=O)O)S(C)(=O)=O
inactive: growth inhibition [1] -15.5% | growth inhibition [2] -9.54% | viability increase [3] 0.9% | viability [4] 97.5% | viability [5] 85.1% | inhibition [6] 0.11% | RAM network inhibition [7] 5.86%

COc1ccc(N2CCN(Cc3nc4c(c(=O)n(C)c(=O)n4C)n3Cc3cccc(C)c3)CC2)cc1
inactive: growth inhibition [1] -11.5% | growth inhibition [2] -24.2% | viability increase [3] -3.88% | viability [4] 80.1% | viability [5] 75.2% | inhibition [6] -0.7% | RAM network inhibition [7] 8.85%

O=C(Nc1cccc2ccccc12)N1CCN(c2ccc(F)cc2)CC1
inactive: growth inhibition [1] -12.3% | growth inhibition [2] -14.3% | viability increase [3] -1.74% | viability [4] 98.6% | viability [5] 98.8% | inhibition [6] 1.88% | RAM network inhibition [7] 3.08%

Cc1cc(C)c(NC(=O)CN2CCN(C)CC2)c(C)c1
inactive: growth inhibition [1] -1.99% | growth inhibition [2] 4.72% | viability increase [3] -1.53% | viability [4] 112% | viability [5] 92.3% | inhibition [6] 2.21% | RAM network inhibition [7] 1.38%

CCn1c(SCC(=O)NCC2CCCO2)nc2c(c1=O)SC(C)C2 (configuration not stated)
inactive: growth inhibition [1] -2.03% | growth inhibition [2] -29.9% | viability increase [3] -1.87% | viability [4] 103% | viability [5] 98% | inhibition [6] 0.93% | RAM network inhibition [7] 2.66%

COCCn1c(CN2CC(C)CC(C)C2)nc2c1c(=O)n(C)c(=O)n2C (configuration not stated)
inactive: growth inhibition [1] 8.93% | growth inhibition [2] 9.36% | viability increase [3] 0.07% | viability [4] 90.4% | viability [5] 98.5% | inhibition [6] -0.14% | RAM network inhibition [7] -0.26%

Cc1cc(OCCN2CCCC2)ccc1C(C)C
inactive: growth inhibition [1] -4.67% | growth inhibition [2] -1.01% | viability increase [3] -1.29% | viability [4] 89.1% | viability [5] 91.3% | inhibition [6] 2.1% | RAM network inhibition [7] 8.59%

CCC(=O)N1C(C(=O)N2CCCC2)CSC1c1ccc(OC)cc1 (configuration not stated)
inactive: growth inhibition [1] -12.1% | growth inhibition [2] -12.3% | viability increase [3] -3.3% | viability [4] 96% | viability [5] 97.5% | inhibition [6] -0.035% | RAM network inhibition [7] 0.53%

COc1ccc(-c2ccc(=O)n(CC(=O)N3CCN(c4ccccc4OC)CC3)n2)cc1
inactive: growth inhibition [1] -4.48% | growth inhibition [2] 12% | viability increase [3] 2.33% | viability [4] 89.7% | viability [5] 92.9% | inhibition [6] 1.15% | RAM network inhibition [7] 7.61%

C1=C(N2CCOCC2)/C(=C/c2nc3ccccc3[nH]2)CC1
inactive: growth inhibition [1] -10.4% | growth inhibition [2] 19.2% | viability increase [3] -4.25% | viability [4] 78.9% | viability [5] 82.1% | inhibition [6] 0.41% | RAM network inhibition [7] 2.44%

O=C(O)Cc1ccc(NC(=O)C2CC=CCC2C(=O)O)cc1 (configuration not stated)
inactive: growth inhibition [1] -7.36% | growth inhibition [2] 1.55% | viability increase [3] 1.02% | viability [4] 102% | viability [5] 104% | inhibition [6] 3.26% | RAM network inhibition [7] 8.93%

CN1CCN(C(=O)c2cc3c(s2)-c2ccccc2S(=O)(=O)C3)CC1
inactive: growth inhibition [1] -2.05% | growth inhibition [2] -0.515% | viability increase [3] -1.76% | viability [4] 103% | viability [5] 98.5% | inhibition [6] 1.8% | RAM network inhibition [7] 0.72%

NC(=O)CCc1c[nH]c2ccccc12
inactive: growth inhibition [1] -1.2% | growth inhibition [2] -4.15% | viability increase [3] -3.35% | viability [4] 91% | viability [5] 94.2% | inhibition [6] 2.47% | RAM network inhibition [7] 5.98%

CCCCN(C)CCNC(=O)Cn1c(=O)sc2ccccc21
inactive: growth inhibition [1] -0.71% | growth inhibition [2] 4.21% | viability increase [3] -2.43% | viability [4] 99% | viability [5] 96.6% | inhibition [6] 1.31% | RAM network inhibition [7] 5.27%

CCOc1ccc(N(C(C)C(=O)Nc2ccc(OC)cc2)S(C)(=O)=O)cc1 (configuration not stated)
inactive: growth inhibition [1] -10.2% | growth inhibition [2] -1.65% | viability increase [3] 0.78% | viability [4] 103% | viability [5] 90.2% | inhibition [6] 1% | RAM network inhibition [7] 3.17%

CCn1c2c(c3cc(Cl)ccc31)CCCC2=O
inactive: growth inhibition [1] -8.81% | growth inhibition [2] -10.1% | viability increase [3] -0.32% | viability [4] 96% | viability [5] 97.8% | inhibition [6] 0.915% | RAM network inhibition [7] 4.07%

CCCCC(=O)Nc1ncc2c(n1)CC(C)(C)CC2=O
inactive: growth inhibition [1] -7.95% | growth inhibition [2] -5.04% | viability increase [3] -2.35% | viability [4] 96.1% | viability [5] 98.2% | inhibition [6] 2.94% | RAM network inhibition [7] 1.03%

CCOc1cc(CN2CCSCC2)ccc1O
inactive: growth inhibition [1] -8.12% | growth inhibition [2] -9.94% | viability increase [3] 0.51% | viability [4] 97% | viability [5] 101% | inhibition [6] 0.825% | RAM network inhibition [7] 4.67%

CC(=O)NCCOc1c(C)cc(S(N)(=O)=O)cc1C
inactive: growth inhibition [1] 0.295% | growth inhibition [2] -6.93% | viability increase [3] -1.25% | viability [4] 92.4% | viability [5] 90.1% | inhibition [6] 0.43% | RAM network inhibition [7] 1.68%

CC1Cc2nc(SCC(=O)NCCc3ccccc3)n(C)c(=O)c2S1 (configuration not stated)
inactive: growth inhibition [1] -11.5% | growth inhibition [2] -1.29% | viability increase [3] -2.25% | viability [4] 100% | viability [5] 104% | inhibition [6] 1.77% | RAM network inhibition [7] 2.27%

CCOC(=O)c1sc(NC(=O)c2cccnc2)nc1C
inactive: growth inhibition [1] -7.2% | growth inhibition [2] -2% | viability increase [3] -3.19% | viability [4] 102% | viability [5] 97.7% | inhibition [6] 1.7% | RAM network inhibition [7] 1.1%

COc1cc(O)c(NC(C)=O)c2nonc12
inactive: growth inhibition [1] -5.37% | growth inhibition [2] 5.21% | viability increase [3] 0% | viability [4] 101% | viability [5] 107% | inhibition [6] -0.845% | RAM network inhibition [7] -1.46%

O=C(CN(Cc1ccccc1F)S(=O)(=O)c1ccc(Cl)cc1)NCCCO
inactive: growth inhibition [1] -12.7% | growth inhibition [2] -2.21% | viability increase [3] -2.15% | viability [4] 102% | viability [5] 93.7% | inhibition [6] 0.495% | RAM network inhibition [7] 1.84%
